Laboratory results taken from ChEMBL document CHEMBL5036326, “Development of Covalent, Clickable Probes for Adenosine A1 and A3 Receptors” (J Med Chem, 2021).
Active and inactive are the calls of the source. The calls are words filed in the database; no cut-off is given here.

Experiments:
Adenosine receptor A2b = target: T1, Adenosine receptor A2b (Homo sapiens, UniProt P29275); test: (§1) Antagonist activity at human adenosine A2B receptor expressed in Flp-In-CHO cell membrane assessed as inhibition of NECA-induced cAMP accumulation in presence of forskolin measured after 40 mins by alpha screen LANCE assay; type: functional
T1 sequence (P29275 whole entry): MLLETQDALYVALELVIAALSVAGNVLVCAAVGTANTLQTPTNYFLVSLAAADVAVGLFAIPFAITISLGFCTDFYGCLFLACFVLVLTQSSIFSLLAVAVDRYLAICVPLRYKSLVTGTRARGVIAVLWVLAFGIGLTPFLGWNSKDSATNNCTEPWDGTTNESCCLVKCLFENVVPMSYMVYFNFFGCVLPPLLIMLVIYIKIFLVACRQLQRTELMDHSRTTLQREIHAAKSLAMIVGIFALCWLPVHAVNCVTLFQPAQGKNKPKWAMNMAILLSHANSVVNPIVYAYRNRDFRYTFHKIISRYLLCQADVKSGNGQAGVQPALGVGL
In short: (§2)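 A2BR-FlpInCHO cells seeded at 30000 cells/well and incubated overnight at 37 °C. Antagonists tested against a submaximal (EC80) NECA concentration; NECA curves run alongside. cAMP response normalized to buffer (0%) and 3 μM forskolin (100%). Affinity derived by fitting NECA–antagonist interaction data to a competitive model. Duplicates, ≥3 experiments.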

Adenosine receptor A2a [1] = target: T2, Adenosine receptor A2a (Homo sapiens, UniProt P29274); test: Antagonist activity at human adenosine A2A receptor expressed in Flp-In-CHO cell membrane assessed as inhibition of NECA-induced cAMP accumulation in presence of forskolin measured after 40 mins by alpha screen LANCE assay; type: functional, cell membranes
T2 sequence (P29274 whole entry): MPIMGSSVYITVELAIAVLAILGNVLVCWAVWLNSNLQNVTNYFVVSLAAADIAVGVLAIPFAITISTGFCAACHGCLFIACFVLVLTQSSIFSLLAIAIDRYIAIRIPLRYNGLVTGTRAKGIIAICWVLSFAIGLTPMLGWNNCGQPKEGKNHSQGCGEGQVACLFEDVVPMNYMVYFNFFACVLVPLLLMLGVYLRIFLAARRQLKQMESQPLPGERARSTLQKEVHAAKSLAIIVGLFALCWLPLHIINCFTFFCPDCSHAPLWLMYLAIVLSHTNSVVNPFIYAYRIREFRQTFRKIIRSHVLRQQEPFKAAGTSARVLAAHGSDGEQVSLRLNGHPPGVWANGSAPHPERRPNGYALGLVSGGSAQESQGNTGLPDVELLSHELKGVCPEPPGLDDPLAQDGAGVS

Adenosine receptor A3 = target: T3, Adenosine receptor A3 (Homo sapiens, UniProt P0DMS8); test: Antagonist activity at human adenosine A3 receptor expressed in Flp-In-CHO cell membrane assessed as inhibition of NECA-induced cAMP accumulation in presence of forskolin measured after 40 mins by alpha screen LANCE assay; type: functional, cell membranes
T3 sequence (P0DMS8 whole entry): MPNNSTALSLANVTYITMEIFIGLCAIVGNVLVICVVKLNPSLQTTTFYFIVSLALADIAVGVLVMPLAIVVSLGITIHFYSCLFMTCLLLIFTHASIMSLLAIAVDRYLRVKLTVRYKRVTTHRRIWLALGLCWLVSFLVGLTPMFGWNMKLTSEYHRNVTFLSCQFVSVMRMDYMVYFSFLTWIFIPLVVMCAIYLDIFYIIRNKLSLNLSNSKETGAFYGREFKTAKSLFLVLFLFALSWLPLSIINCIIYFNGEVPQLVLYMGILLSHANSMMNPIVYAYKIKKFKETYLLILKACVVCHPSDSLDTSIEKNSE

[2] = target: T4, Adenosine receptor A3 (Homo sapiens) (UniProt P0DMS8); test: Inhibition of CA200645 binding to NanoLuc-fused human Adenosine A3 receptor expressed in HEK293-A cells using furimazine as substrate preincubated for 3 hrs followed by ligand washout and further incubated for 60 mins with CA200645 by NanoBRET assay; type: cell-based
T4 sequence (whole entry): T3 sequence (P0DMS8 whole entry)
In short: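 HEK293A cells transiently transfected (PEI) with N-terminal Nluc-A3R cDNA, assayed 48 h post-transfection. Cells incubated with competing ligands for 3 h in binding buffer, then washed 6 × 20 min. 5 nM CA200645 added for 60 min at room temperature, then 10 μM furimazine (final). BRET read as 610/460 nm emission ratio at 25 °C. Nonspecific binding defined with 1 μM MRS1220.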

[3] = target: T5, Adenosine receptor A1 (Homo sapiens) (UniProt P30542); details: Flp-In-CHO, Membrane, filed as antagonist, time 40.0 min
T5 sequence (whole entry): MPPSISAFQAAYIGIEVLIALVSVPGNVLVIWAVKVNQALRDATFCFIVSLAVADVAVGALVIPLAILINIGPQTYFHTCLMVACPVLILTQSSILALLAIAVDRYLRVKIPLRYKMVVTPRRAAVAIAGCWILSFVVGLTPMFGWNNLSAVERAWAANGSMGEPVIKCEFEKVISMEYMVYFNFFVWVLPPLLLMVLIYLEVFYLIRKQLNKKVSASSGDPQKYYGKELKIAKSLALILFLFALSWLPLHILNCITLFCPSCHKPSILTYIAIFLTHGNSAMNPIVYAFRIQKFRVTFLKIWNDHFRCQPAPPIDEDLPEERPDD

Adenosine receptor A1 [4] = target: T6, Adenosine receptor A1 (Homo sapiens, UniProt P30542); test: Antagonist activity at human adenosine A1 receptor expressed in Flp-In-CHO cell membrane assessed as inhibition of forskolin-stimulated cAMP accumulation preincubated for 5 min followed by forskolin stimulation and further incubated for 30 mins in presence of NECA by alphascreen LANCE assay
T6 sequence (P30542 whole entry): T5 sequence (whole entry)

Adenosine receptor A1 [5] = target: T6, Adenosine receptor A1; test: Displacement of [3H] DPCPX from human A1 adenosine receptor expressed in Flp-In-CHO cell membrane incubated for 4 hrs by microbeta scintillation counting method; type: cell membranes
Adenosine receptor A2a [6] = target: T2, Adenosine receptor A2a; details: Flp-In-CHO, Membrane, filed as antagonist, time 40.0 min
Adenosine receptor A1 [7] = target: T6, Adenosine receptor A1; test: Displacement of [3H] DPCPX from human adenosine A1 receptor expressed in Flp-In-CHO cell membrane incubated for 3 hrs followed by compound washout and further incubated for 4 hrs with radioligand by microbeta scintillation counting method; type: cell membranes
Adenosine receptor A1 [8] = target: T6, Adenosine receptor A1; test: Antagonist activity at human adenosine A1 receptor expressed in Flp-In-CHO cell membrane assessed as inhibition of NECA-induced cAMP accumulation in presence of forskolin measured after 40 mins by alpha screen LANCE assay; type: functional, cell membranes
[9] = target: T5, Adenosine receptor A1 (Homo sapiens); details: Flp-In-CHO, Membrane, filed as antagonist, time 40.0 min; remark: listed apart in the source
[10] = target: T7, Adenosine receptor A2b (Homo sapiens) (UniProt P29275); test: as §1; type: functional; details: filed as antagonist; in short: as §2
T7 sequence (whole entry): T1 sequence (P29275 whole entry)

[11] = target: T4, Adenosine receptor A3 (Homo sapiens); details: Flp-In-CHO, Membrane, filed as antagonist, time 40.0 min
[12] = target: T5, Adenosine receptor A1 (Homo sapiens); test: Displacement of [3H] DPCPX from human A1 adenosine receptor expressed in Flp-In-CHO cell membrane at 10 uM incubated for 4 hrs by microbeta scintillation counting method; type: cell membranes
In short: (§3)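 Membranes (15 μg) from hA1R-FlpInCHO cells incubated with competing ligand and about 1 nM [3H]DPCPX for 4 h at 25 °C. Binding buffer: HEPES, glucose, salts, 1 unit/mL ADA, pH 7.4. Filtration, ice-cold 0.9% NaCl washes, then β-counting. Nonspecific binding defined with 1 μM SLV320. Specific binding normalized to binding without competitor.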

[13] = target: T5, Adenosine receptor A1 (Homo sapiens); test: Displacement of [3H] DPCPX from human A1 adenosine receptor expressed in Flp-In-CHO cell membrane at 1 uM incubated for 4 hrs by microbeta scintillation counting method; type: cell membranes; details: filed as antagonist; in short: as §3
[14] = Solubility of the compound at 10 uM; type: physicochemical

Row | Structure (SMILES) | Ki (Adenosine receptor A2b) | Ki (Adenosine receptor A2a [1]) | Ki (Adenosine receptor A3) | pKb [3] | Ki (Adenosine receptor A1 [4]) | Ki (Adenosine receptor A1 [5]) | Ki (Adenosine receptor A1 [7]) | Ki (Adenosine receptor A1 [8]) | also measured
1 | CCCCn1c(=O)c2nc(C34CCC(C(=O)NCCCCN=[N+]=[N-])(CC3)CC4)[nH]c2n(CCCNC(=O)c2ccc(S(=O)(=O)F)cc2)c1=O | 26.3 nM | 166 nM | 4.9 nM | – | – | – | – | – | –
2 | CCCCn1c(=O)c2nc(C34CCC(C(=O)OC)(CC3)CC4)[nH]c2n(CCCNC(=O)c2ccc(S(=O)(=O)O)cc2)c1=O | – | – | – | 7.04 | 92 nM | 179 nM | – | – | inhibition [2]: inactive
3 | CCCCn1c(=O)c2nc(C34CCC(C(=O)NCCCN=[N+]=[N-])(CC3)CC4)[nH]c2n(CCCNC(=O)c2ccc(S(=O)(=O)F)cc2)c1=O | 79.4 nM | 38 nM | 4.2 nM | – | – | – | – | – | inhibition ([2]; filed as antagonist): Active
4 | CCCn1c(=O)c2nc(C34CCC(C(=O)NCCCN=[N+]=[N-])(CC3)CC4)[nH]c2n(CCCNC(=O)c2ccc(S(=O)(=O)F)cc2)c1=O | 17.8 nM | 26.3 nM | 11 nM | 9.19 | 0.6 nM | 3.5 nM | 7.8 nM | 2.8 nM | pKb (Adenosine receptor A2a [6]): 7.58; pKb [9]: 8.56; pKb [10]: 7.75; pKb [11]: 7.96
5 | C#CCCCCNC(=O)C12CCC(c3nc4c(=O)n(CCCC)c(=O)n(CCCNC(=O)c5ccc(S(=O)(=O)F)cc5)c4[nH]3)(CC1)CC2 | 35.4 nM | – | 43.7 nM | – | 0.6 nM | 1.6 nM | 9.3 nM | 3.9 nM | inhibition ([2]; filed as antagonist): Active
6 | CCCCn1c(=O)c2nc(C34CCC(C(=O)NCCCN=[N+]=[N-])(CC3)CC4)[nH]c2n(CCCNC(=O)c2ccc(S(=O)(=O)O)cc2)c1=O | – | – | – | 7.06 | 87.5 nM | 605 nM | – | – | inhibition [2]: inactive
7 | CCCn1c(=O)[nH]c2nc(-c3ccc(S(=O)(=O)N4CCN(c5ccc(Cl)cc5)CC4)cc3)[nH]c2c1=O | 1.3 nM | – | – | – | – | – | – | – | pKb [10]: 8.87
8 | CCCCn1c(=O)c2nc(C34CCC(C(=O)NCCCCCCCCN=[N+]=[N-])(CC3)CC4)[nH]c2n(CCCNC(=O)c2ccc(S(=O)(=O)F)cc2)c1=O | 6.7 nM | – | – | – | 2.4 nM | 3.7 nM | 16.1 nM | 10.2 nM | –
9 | CCCCn1c(=O)c2nc(C34CCC(C(=O)OC)(CC3)CC4)[nH]c2n(CCCNC(=O)c2ccc(S(=O)(=O)F)cc2)c1=O | – | – | – | 7.77 | 17.1 nM | 17.3 nM | 89.3 nM | – | inhibition ([2]; filed as antagonist): Active
10 | C#CCNC(=O)C12CCC(c3nc4c(=O)n(CCCC)c(=O)n(CCCNC(=O)c5ccc(S(=O)(=O)F)cc5)c4[nH]3)(CC1)CC2 | – | – | 46.8 nM | 6.23 | 585 nM | 26.1 nM | 38.8 nM | 30.9 nM | inhibition ([2]; filed as antagonist): Active; pKb [9]: 7.51; pKb [11]: 7.33
11 | CCCCn1c(=O)c2nc(C34CCC(C(=O)NCCOCCOCCN=[N+]=[N-])(CC3)CC4)[nH]c2n(CCCNC(=O)c2ccc(S(=O)(=O)F)cc2)c1=O | 22.9 nM | 31.6 nM | 39.8 nM | 8.86 | 1.4 nM | 6.1 nM | 10 nM | 3.5 nM | pKb (Adenosine receptor A2a [6]): 7.5; pKb [9]: 8.45; pKb [10]: 7.64; pKb [11]: 7.4
12 | CCCCn1c(=O)c2nc(C3CCCCC3)[nH]c2n(CCCNC(=O)c2ccc(S(=O)(=O)F)cc2)c1=O | – | – | – | 7.59 | 26 nM | 12.1 nM | – | – | Activity [12]: inactive; Activity [13]: Active; solubility [14]: Insoluble
13 | O[C@H]1CC[C@H](Nc2nc(-c3ccccc3)nc3[nH]ccc23)CC1 | – | – | – | 9.27 | 0.5 nM | 0.6 nM | – | 0.4 nM | pKb [9]: 9.44
14 | CCCCn1c(=O)c2nc(C34CCC(C(=O)NCCOCCOCCOCCN=[N+]=[N-])(CC3)CC4)[nH]c2n(CCCNC(=O)c2ccc(S(=O)(=O)F)cc2)c1=O | 95.5 nM | 36.3 nM | 8.3 nM | – | – | – | – | – | –
